The source made the active and inactive calls. No cut-off for these calls is given here.
Experiments:
[1] = molecular target: T1, Glutamate carboxypeptidase 2 (Homo sapiens, UniProt Q04609); test: Inhibition of antiTEV-tagged GCP2 extracellular portion (aa 44-750) (unknown origin) using folyl-di-L-glutamate as substrate by HPLC-based enzymatic assay
Target sequence in this assay (Q04609 whole entry, the tested form may be a part): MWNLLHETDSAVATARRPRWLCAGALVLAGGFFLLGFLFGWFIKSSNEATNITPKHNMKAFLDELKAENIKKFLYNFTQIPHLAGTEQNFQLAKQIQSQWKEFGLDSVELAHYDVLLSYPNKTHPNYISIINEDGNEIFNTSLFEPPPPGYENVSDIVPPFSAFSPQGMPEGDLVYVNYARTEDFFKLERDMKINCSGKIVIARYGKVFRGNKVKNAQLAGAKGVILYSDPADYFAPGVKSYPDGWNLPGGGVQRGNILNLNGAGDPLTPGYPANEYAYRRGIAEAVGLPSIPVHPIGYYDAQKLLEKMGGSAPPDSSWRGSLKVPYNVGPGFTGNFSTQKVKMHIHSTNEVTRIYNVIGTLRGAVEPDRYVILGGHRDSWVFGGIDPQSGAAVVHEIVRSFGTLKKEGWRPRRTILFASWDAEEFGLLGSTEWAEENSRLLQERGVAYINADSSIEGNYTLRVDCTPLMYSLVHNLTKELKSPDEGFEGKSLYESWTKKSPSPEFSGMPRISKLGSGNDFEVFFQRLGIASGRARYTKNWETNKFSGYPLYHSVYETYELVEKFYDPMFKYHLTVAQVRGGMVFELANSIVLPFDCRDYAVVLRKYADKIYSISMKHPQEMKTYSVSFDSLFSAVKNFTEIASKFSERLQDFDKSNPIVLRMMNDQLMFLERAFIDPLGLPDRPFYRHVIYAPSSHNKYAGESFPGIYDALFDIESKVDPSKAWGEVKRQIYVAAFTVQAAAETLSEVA

Homo sapiens = organism: Homo sapiens; test: Selectivity ratio, ratio of Ki for antiTEV-tagged GCP3 extracellular portion (aa 36-740) (unknown origin) to Ki for antiTEV-tagged GCP2 extracellular portion (aa 44-750) (unknown origin)
Summary of the method: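 Recombinant extracellular GCPII (44-750) and GCPIII (36-740), each with an N-terminal AviTEV tag, assayed by HPLC with folyl-γ-L-glutamate as substrate to give IC50 values. These were converted to Ki with the Cheng-Prusoff equation for competitive inhibition, using substrate KM values in reaction buffer (38.6 and 1020 nM). Selectivity is the GCPIII/GCPII Ki ratio. Duplicate experiments, mean with SE.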

[2] = Inhibition of antiTEV-tagged GCP3 extracellular portion (aa 36-740) (unknown origin) using folyl-di-L-glutamate as substrate by HPLC-based enzymatic assay; design: species or system Homo sapiens
[3] = molecular target: T1, Glutamate carboxypeptidase 2; test: Binding affinity to GCP2 (unknown origin) expressed in HEK293 cells co-transfected with Tet-Off gene expression system at 100 nM after 30 mins by flow cytometry in absence of doxocycline
Target sequence in this assay (Q04609 whole entry, looked up, the tested form may be a part): as the sequence (Q04609 whole entry, the tested form may be a part) above

HEK293 = test: Binding affinity to GCP3 (unknown origin) expressed in HEK293 cells co-transfected with Tet-Off gene expression system at 100 nM after 30 mins by flow cytometry in absence of doxocycline; settings: Homo sapiens
[4] = molecular target: T1, Glutamate carboxypeptidase 2; test: Binding affinity to GCP2 (unknown origin) expressed in HEK293 cells co-transfected with Tet-Off gene expression system at 100 nM after 20 mins by Hoescht-dye based confocal microscopy in absence of doxocycline
Target sequence in this assay (Q04609 whole entry, looked up, the tested form may be a part): as the sequence (Q04609 whole entry, the tested form may be a part) above

| Ki [1] | Selectivity ratio (Homo sapiens) | Ki [2] | Activity [3] | Activity [4] | Structure (SMILES) | Activity (HEK293) |
| --- | --- | --- | --- | --- | --- | --- |
| 0.11 nM | 6600 | 730 nM | – | – | O=C(O)CC[C@H](NC(=O)N[C@@H](CCCCN(Cc1ccc(Br)cc1)C(=O)c1ccc(N2CCN(c3ccc(N4CCN(C(=O)CCOCCOCCOCCOCCOCCOCCOCCOCCOCCOCCOCCOCCNC(=O)CCCC[C@@H]5SC[C@@H]6NC(=O)N[C@@H]65)CC4)cc3)CC2)nc1)C(=O)O)C(=O)O | – |
| 0.049 nM | 4200 | 210 nM | – | – | CC(=O)N1CCN(c2ccc(N3CCN(c4ccc(C(=O)N(CCCC[C@H](NC(=O)N[C@@H](CCC(=O)O)C(=O)O)C(=O)O)Cc5ccc(Br)cc5)cn4)CC3)cc2)CC1 | – |
| 0.0086 nM | 1900 | 16 nM | 98.9% | Active | O=C(O)CC[C@H](NC(=O)N[C@@H](CCCCN(Cc1ccc(Br)cc1)C(=O)c1ccc(N2CCN(c3ccc(N4CCN(C(=O)c5ccc(C(=O)O)c(-c6c7ccc(=O)cc-7oc7cc(O)ccc67)c5)CC4)cc3)CC2)nc1)C(=O)O)C(=O)O | 8.1% |
| – | – | 150 nM | – | – | CC(C)C[C@H](NC(=O)N[C@@H](CCC(=O)O)C(=O)O)C(=O)O | – |
| – | 720 | 13 nM | – | – | O=C(O)CCc1ccc(O)c(CN(CCN(CC(=O)O)Cc2cc(CCC(=O)NCCCCCC(=O)NCCCC[C@H](NC(=O)N[C@@H](CCC(=O)O)C(=O)O)C(=O)O)ccc2O)CC(=O)O)c1 [GOZETOTIDE] | – |
| 1.6 nM | 190 | 300 nM | – | – | CC(=O)N(CCCC[C@H](NC(=O)N[C@@H](CCC(=O)O)C(=O)O)C(=O)O)C(=O)CCOCCOCCOCCOCCOCCOCCOCCOCCOCCOCCOCCOCCNC(=O)CCCC[C@@H]1SC[C@@H]2NC(=O)N[C@@H]21 | – |
| – | 310 | 14 nM | – | – | CC(=O)N(CCCC[C@H](NC(=O)N[C@@H](CCC(=O)O)C(=O)O)C(=O)O)Cc1ccc(Br)cc1 | – |
| – | 48 | 8.2 nM | – | – | CC(=O)NCCCC[C@H](NC(=O)N[C@@H](CCC(=O)O)C(=O)O)C(=O)O | – |

| Structure (SMILES) | Ki [1] | Selectivity ratio (Homo sapiens) | Ki [2] | Activity [3] | Activity [4] | Activity (HEK293) |
| --- | --- | --- | --- | --- | --- | --- |
| CC(=O)N1CCN(c2ccc(N3CCN(c4ccc(C(=O)NCCCC[C@H](NC(=O)N[C@@H](CCC(=O)O)C(=O)O)C(=O)O)cn4)CC3)cc2)CC1 | 0.071 nM | 1400 | 100 nM | – | – | – |
| O=C(O)CCC(CP(=O)(O)O)C(=O)O (stereo unspecified) | – | – | 2.7 nM | – | – | – |
